The target in assay [1] is Melanocortin receptor 4 (Mus musculus) (UniProt P56450). The experiment in a line: Agonist activity at mouse MC4R expressed in HEK293 cells at 100 uM incubated for 2 hrs by AlphaScreen cAMP assay relative to untreated control. It counts as functional, cell-based.
A further assay addresses Melanocortin receptor 4 (Mus musculus, UniProt P56450). The assay is described as follows: Antagonist activity at mouse MC4R expressed in HEK293 cells assessed as reduction in NDP-MSH-induced response incubated for 2 hrs by AlphaScreen cAMP assay based Schild analysis. It is filed as functional, cell-based. As to conditions: read-out: pA2 (converted). A general note: Alpha assays give light when donor and acceptor beads are brought close together.

The species entered for another assay is Mus musculus. The experiment in a line: Selectivity index, ratio of pA2 for antagonist activity at mouse MC3R expressed in HEK293 cells to pA2 for antagonist activity at mouse MC4R expressed in HEK293 cells. It is filed as cell-based.
The next assay has as its target Melanocortin receptor 3 (Mus musculus, UniProt P33033). The experiment in a line: Antagonist activity at mouse MC3R expressed in HEK293 cells assessed as reduction in NDP-MSH-induced response incubated for 2 hrs by AlphaScreen cAMP assay based Schild analysis. It counts as functional, cell-based. The following applies: read-out: pA2 (converted).
The target of assay [2] is Melanocortin receptor 5 (Mus musculus) (UniProt P41149). The assay is described as follows: Inverse agonist activity at mouse MC5R expressed in HEK293 cells at 100 uM incubated for 2 hrs by AlphaScreen cAMP assay. It is filed as functional, cell-based. The method, boiled down: (§1)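 In the mouse MC5R HEK293 stable line, cells in IBMX-containing stimulation buffer with anti-cAMP acceptor beads were exposed to compound at up to 100 μM for 2 h at room temperature in the dark. Donor beads/biotinylated cAMP were then added for 2 h before AlphaScreen reading. Signal was normalized to basal response to give a percent difference from basal. Duplicate wells, ≥3 independent experiments.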
Chain of Melanocortin receptor 5 (Mus musculus) (P41149 whole entry): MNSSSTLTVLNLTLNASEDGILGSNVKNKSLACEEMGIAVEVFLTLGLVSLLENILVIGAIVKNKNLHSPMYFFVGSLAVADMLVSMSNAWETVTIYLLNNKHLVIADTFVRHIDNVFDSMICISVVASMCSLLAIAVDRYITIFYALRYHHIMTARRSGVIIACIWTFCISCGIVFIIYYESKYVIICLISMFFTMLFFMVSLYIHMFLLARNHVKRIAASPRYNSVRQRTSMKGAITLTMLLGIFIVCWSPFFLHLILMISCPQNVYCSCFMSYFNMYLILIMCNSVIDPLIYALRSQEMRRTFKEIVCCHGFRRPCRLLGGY

Assay [3] deals with Melanocyte-stimulating hormone receptor (Mus musculus, UniProt Q01727). The experiment in a line: Agonist activity at mouse MC1R expressed in HEK293 cells incubated for 2 hrs by AlphaScreen cAMP assay. It is filed as functional, cell-based. The method, boiled down: (§2)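 HEK293 cells stably expressing mouse MC1R, about 90% confluent, were detached with Versene and suspended at 10,000 cells/μL in stimulation buffer (HBSS, 0.5 mM IBMX, 5 mM HEPES, 0.1% BSA, pH 7.4) with anti-cAMP acceptor beads. Compound was added for 2 h at room temperature in the dark, then donor beads/biotinylated cAMP in lysis buffer for 2 h, followed by AlphaScreen read. Doses went up to 100 μM in duplicate wells, ≥3 experiments. EC50 came from nonlinear regression, with efficacy as a percent of NDP-MSH.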
Chain of Melanocyte-stimulating hormone receptor (Q01727 whole entry): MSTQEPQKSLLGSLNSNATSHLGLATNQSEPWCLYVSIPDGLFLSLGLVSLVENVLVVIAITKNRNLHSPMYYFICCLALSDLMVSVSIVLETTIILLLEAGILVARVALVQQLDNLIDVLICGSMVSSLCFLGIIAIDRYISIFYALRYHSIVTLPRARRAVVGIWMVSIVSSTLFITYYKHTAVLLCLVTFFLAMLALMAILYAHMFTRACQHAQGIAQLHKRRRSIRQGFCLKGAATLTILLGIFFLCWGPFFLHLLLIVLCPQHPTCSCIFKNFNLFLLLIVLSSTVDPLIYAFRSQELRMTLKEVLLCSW

The target of assay [4] is Melanocyte-stimulating hormone receptor (Mus musculus) (UniProt Q01727). The assay is described as follows: Agonist activity at mouse MC1R expressed in HEK293 cells incubated for 2 hrs by AlphaScreen cAMP assay relative to NDP-MSH. It is filed as functional, cell-based. The method, boiled down:
as §2

A further assay addresses Melanocortin receptor 5 (Mus musculus, UniProt P41149). The assay is described as follows: Inverse agonist activity at mouse MC5R expressed in HEK293 cells incubated for 2 hrs by AlphaScreen cAMP assay. It is filed as functional, cell-based. The method in brief:
as §1

Assay [5] addresses Melanocortin receptor 3 (Mus musculus) (UniProt P33033). The experiment in a line: Agonist activity at mouse MC3R expressed in HEK293 cells at 100 uM incubated for 2 hrs by AlphaScreen cAMP assay relative to untreated control. It is filed as functional, cell-based.
In assay [6] the target is Melanocortin receptor 4 (Mus musculus) (UniProt P56450). The experiment in a line: Potency index, ratio of pA2 for test compound to pA2 for AGRP for antagonist activity at mouse MC4R expressed in HEK293 cells assessed as reduction in NDP-MSH-induced response incubated for 2 hrs by AlphaScreen cAMP assay based Schild analysis. It counts as functional, cell-based.
For assay [7], the target named is Melanocyte-stimulating hormone receptor (Mus musculus) (UniProt Q01727). The assay is described as follows: Agonist activity at mouse MC1R expressed in HEK293 cells at 100 uM incubated for 2 hrs by AlphaScreen cAMP assay relative to NDP-MSH. It counts as functional, cell-based. The method, boiled down:
as §2

Square brackets hold non-standard residues; d marks the D form. Peptide text beside a SMILES is read from it. hPhe = N[C@@H](CCc1ccccc1)C(=O)O; Nle = CCCC[C@H](N)C(=O)O; Dap = NC[C@H](N)C(=O)O Where only a bound is given, the exact number is not on record here.

The term EC50 denotes the concentration needed to bring the measured effect to its halfway point. The low end stands for a more potent agent, the high end for a less potent agent.

Chain of Melanocortin receptor 4 (Mus musculus) (P56450 whole entry): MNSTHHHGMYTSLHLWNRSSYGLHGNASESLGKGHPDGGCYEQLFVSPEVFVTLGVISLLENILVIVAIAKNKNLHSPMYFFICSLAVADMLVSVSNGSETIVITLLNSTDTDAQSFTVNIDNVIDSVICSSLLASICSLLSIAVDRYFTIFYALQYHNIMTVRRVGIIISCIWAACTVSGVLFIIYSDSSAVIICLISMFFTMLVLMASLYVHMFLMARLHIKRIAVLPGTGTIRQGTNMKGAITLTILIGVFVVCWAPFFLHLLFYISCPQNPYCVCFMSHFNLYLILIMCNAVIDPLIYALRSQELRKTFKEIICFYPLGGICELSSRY
Chain of Melanocortin receptor 4 (P56450 whole entry): as above
Chain of Melanocortin receptor 3 (P33033 whole entry): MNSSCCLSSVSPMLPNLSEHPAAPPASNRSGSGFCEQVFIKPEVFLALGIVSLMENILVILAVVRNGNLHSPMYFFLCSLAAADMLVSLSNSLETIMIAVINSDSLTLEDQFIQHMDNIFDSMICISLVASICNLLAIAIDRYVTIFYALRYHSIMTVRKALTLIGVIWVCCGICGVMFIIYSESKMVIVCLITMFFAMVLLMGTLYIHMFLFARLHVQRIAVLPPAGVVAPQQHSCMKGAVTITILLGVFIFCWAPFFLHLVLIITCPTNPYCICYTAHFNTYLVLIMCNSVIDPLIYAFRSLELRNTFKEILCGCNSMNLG
Chain of Melanocortin receptor 3 (Mus musculus) (P33033 whole entry): as above
Chain of Melanocortin receptor 5 (P41149 whole entry): as the sequence (P41149 whole entry) above
Chain of Melanocyte-stimulating hormone receptor (Mus musculus) (Q01727 whole entry, looked up): as the sequence (Q01727 whole entry) above

For `N=C(N)NCCC[C@@H]1NC(=O)[C@@H]2CCCN2C(=O)[C@H]2CCCN2C(=O)[C@H](Cc2ccccc2)NC(=O)[C@H](CO)NC(=O)[C@H](CN)NC(=O)[C@H](Cc2ccccc2)NC(=O)[C@H](Cc2ccccc2)NC1=O`, the Activity in assay [1] is below 20%; in assay [2], below 20%; in assay [4], 85%; in assay [5] it was below 20%. Also, the Kb on Melanocortin receptor 4 is 0.794 nM; at Melanocortin receptor 3, 158 nM. In addition, the Ratio in the assay filed under Mus musculus was found to be 170. Further, the EC50 in assay [3] was 600 nM; on Melanocortin receptor 5 it was above 100 µM.
As to `C[C@@H]1NC(=O)[C@H](CN)NC(=O)[C@H](CCc2ccccc2)NC(=O)[C@H](Cc2ccccc2)NC(=O)[C@H](CCCNC(=N)N)NC(=O)[C@@H]2CCCN2C(=O)[C@H]2CCCN2C(=O)[C@H](Cc2ccccc2)NC1=O`, the Activity in assay [1] was below 20%; in assay [2] it was below 20%; in [4], 70%; in assay [5], below 20%. Also, the figures for the Kb on Melanocortin receptor 4 and at Melanocortin receptor 3 were 0.794 nM and 79.4 nM, respectively. Besides, the Ratio in the assay filed under Mus musculus was determined as 100. Further, the EC50 in assay [3] is 560 nM; at Melanocortin receptor 5, above 100 µM.
On to `CCCC[C@@H]1NC(=O)[C@H](CO)NC(=O)[C@H](CC(N)=O)NC(=O)[C@H](Cc2ccccc2)NC(=O)[C@H](Cc2ccccc2)NC(=O)[C@H](CCCNC(=N)N)NC(=O)[C@@H]2CCCN2C(=O)[C@H]2CCCN2C1=O` (cyclo(RFFNS[Nle][dP]P)), for which the Activity in assay [1] was below 20%; in [2], -35%; in [4] it was 75%; in assay [5], below 20%. In addition, the Kb was 3.16 nM at Melanocortin receptor 4 and 251 nM at Melanocortin receptor 3. Moreover, the Ratio in the assay filed under Mus musculus was 79. In addition, the response in assay [3] was half-maximal at 2600 nM (EC50).
Take `CCCC[C@@H]1NC(=O)[C@H](CO)NC(=O)[C@H](CC(N)=O)NC(=O)[C@H](CCc2ccccc2)NC(=O)[C@H](Cc2ccccc2)NC(=O)[C@H](CCCNC(=N)N)NC(=O)[C@@H]2CCCN2C(=O)[C@H]2CCCN2C1=O` (cyclo(RF[hPhe]NS[Nle][dP]P)): the figures for the Ratio (in [6]; in the assay filed under Mus musculus) were 3 to 6 and 790, respectively. For the same compound, the Activity in [7], in assay [1], in assay [2] and in assay [5] was below 20% in each case. Further, the results for the Kb on Melanocortin receptor 4 and at Melanocortin receptor 3 were 0.631 nM and 501 nM, respectively. Besides, the EC50 in [3] is above 100000 nM; on Melanocortin receptor 5, above 100 µM.
For `CCCC[C@@H]1NC(=O)[C@H](C)NC(=O)[C@H](CN)NC(=O)[C@H](CCc2ccccc2)NC(=O)[C@H](Cc2ccccc2)NC(=O)[C@H](CCCNC(=N)N)NC(=O)[C@@H]2CCCN2C(=O)[C@H]2CCCN2C1=O` (cyclo(RF[hPhe][Dap]A[Nle][dP]P)), the Activity in assay [7], in assay [1], in [2] and in [5] was below 20% in each case. Besides, the Kb on Melanocortin receptor 4 is 0.794 nM; on Melanocortin receptor 3, 200 nM. In addition, the Ratio in the assay listed under Mus musculus is 250. The results for the EC50 (in [3]; at Melanocortin receptor 5) were above 100000 nM and above 100 µM, respectively.
With `CCCC[C@@H]1NC(=O)[C@H](CO)NC(=O)[C@H](CN)NC(=O)[C@H](CCc2ccccc2)NC(=O)[C@H](Cc2ccccc2)NC(=O)[C@H](CCCNC(=N)N)NC(=O)[C@@H]2CCCN2C(=O)[C@H]2CCCN2C1=O` (cyclo(RF[hPhe][Dap]S[Nle][dP]P)), the results for the Ratio (in assay [6]; in the assay listed under Mus musculus) were 3 to 6 and 630, respectively. Moreover, the Activity in [7], in assay [1], in assay [2] and in [5] was below 20% throughout. In addition, the Kb on Melanocortin receptor 4 is 0.316 nM; on Melanocortin receptor 3, 200 nM. For the same compound, the concentration for a half-maximal effect (EC50) in assay [3] was above 100000 nM; on Melanocortin receptor 5, above 100 µM.

(Values after ChEMBL document CHEMBL4145669 (J Med Chem, 2018).)
